In ChEMBL document CHEMBL1157026, “Novel antileishmanial chalconoids: synthesis and biological activity of 1- or 3-(6-chloro-2H-chromen-3-yl)propen-1-ones” (Eur J Med Chem, 2010):

Columns and labels:
[1] = Cytotoxicity against BALB/c mouse peritoneal macrophage after 24 hrs by MTT assay; type: cell-based; conditions: peritoneal macrophage cell
Summary of the method: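 Mouse peritoneal macrophages were seeded at 2 × 10⁵ cells/well. After adherence, the medium was replaced with medium holding one concentration per compound. Plates were incubated 24 h at 37 °C in humidified 5% CO2. Controls got culture medium plus DMSO. Viability was read by MTT colorimetric assay.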

Leishmania major = assay: Antileishmanial activity against Leishmania major MRHO/IR/75/ER promastigote infected in BALB/c mouse peritoneal macrophage after 24 hrs by MTT assay; type: functional, organism-based
Summary of the method: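 L. major vaccine strain MRHO/IR/75/ER, maintained by passage in BALB/c mice, grown on blood agar at 25 °C. Log-phase promastigotes at 2 × 10⁶/mL were put in phenol red-free RPMI 1640 with 10% FCS, 2 mM glutamine, pH ~7.2 and antibiotics, with serial drug dilutions, for 24 h at 25 °C. MTT (0.5 mg/mL) was added for 4 h at 37 °C; pellets were dissolved in DMSO and read on a plate reader. IC50 was determined.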

Compound	Activity [1]	IC50 (Leishmania major) [µM]
COc1cc(C(=O)/C=C/C2=Cc3cc(Cl)ccc3OC2)cc(OC)c1OC	Non-toxic	2.06
COc1cccc(/C=C/C(=O)C2=Cc3cc(Cl)ccc3OC2)c1OC	Non-toxic	2.8
O=C(/C=C/C1=Cc2cc(Cl)ccc2OC1)c1ccccc1Cl	Non-toxic	1.22
O=C(/C=C/C1=Cc2cc(Cl)ccc2OC1)c1ccc(Cl)cc1Cl	Non-toxic	1.91
MEGLUMINE ANTIMONATE	40%	–
O=C(/C=C/C1=Cc2cc(Cl)ccc2OC1)c1ccccc1F	Non-toxic	2.22
Cc1ccc(/C=C/C(=O)C2=Cc3cc(Cl)ccc3OC2)cc1	Non-toxic	2.75
COc1ccc(OC)c(/C=C/C(=O)C2=Cc3cc(Cl)ccc3OC2)c1	Non-toxic	3
O=C(/C=C/c1ccccc1Br)C1=Cc2cc(Cl)ccc2OC1	Non-toxic	1.33
